From ChEMBL document CHEMBL4229344 (Eur J Med Chem, 2018)
Activity calls are given as the source filed them. No cut-off for these calls is given here.

What was measured:
[1] = test system: Tyrosine-protein kinase ABL1 (Homo sapiens), P00519 [F317L]; assay: Binding affinity to human non-phosphorylated ABL1 F317L mutant (S229 to K512 residues) expressed in mammalian expression system assessed as residual binding level at 1 uM by Kinomescan method relative to control
In short: (§1)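 Kinome-wide single-concentration binding screen (KINOMEscan) at 1 μM against a panel of 468 purified kinases and mutants. Read-out is relative binding of each kinase compared with control. Selectivity across the panel was summarised as an S(10) score.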

[2] = target: ALK tyrosine kinase receptor (Homo sapiens) (UniProt Q9UM73); assay: Binding affinity to wild-type human partial length ALK (I1088 to E1409 residues) expressed in mammalian expression system assessed as residual binding level at 1 uM by Kinomescan method relative to control
In short: (§2)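 Single-concentration KINOMEscan (DiscoverX) binding screen at 1 μM against a panel of 468 purified kinases and mutants. The read-out is binding relative to control.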

[3] = target: Peripheral plasma membrane protein CASK (Homo sapiens) (UniProt O14936); assay: Binding affinity to wild-type human partial length CASK (M1 to H315 residues) expressed in mammalian expression system assessed as residual binding level at 1 uM by Kinomescan method relative to control
In short: (§3)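 Kinome-wide competition binding screen against a panel of 468 purified kinases/mutants, with the test compound at a single concentration of 1 μM. Read-out is the relative binding activity of each kinase in the presence of compound.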

[4] = target: Cyclin-dependent kinase 5 (Homo sapiens) (UniProt Q00535); assay: Binding affinity to wild-type human full length CDK5 (M1 to P292 residues) expressed in bacterial expression system assessed as residual binding level at 1 uM by Kinomescan method relative to control
In short: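 KINOMEscan competition binding against 468 purified kinases/mutants, test compound at 1 µM; residual binding relative to control.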

[5] = target: Epidermal growth factor receptor (Homo sapiens) (UniProt P00533); assay: Binding affinity to human partial length EGFR E746-A750del mutant expressed in bacterial expression system assessed as residual binding level at 1 uM by Kinomescan method relative to control; in short: as §1
[6] = test system: Receptor-type tyrosine-protein kinase FLT3 (Homo sapiens), P36888 [K663Q]; assay: Binding affinity to human partial length FLT3 K663Q mutant (V592 to Y969 residues) expressed in bacterial expression system assessed as residual binding level at 1 uM by Kinomescan method relative to control; in short: as §1
[7] = target: Mitogen-activated protein kinase kinase kinase 13 (Homo sapiens) (UniProt O43283); assay: Binding affinity to wild-type human full length LZK (M1 to W966 residues) expressed in mammalian expression system assessed as residual binding level at 1 uM by Kinomescan method relative to control
In short: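 Single-concentration (1 μM) competition-binding screen run by KINOMEscan against a panel of 468 purified kinases and mutants. The read-out is the relative binding activity of the test compound to each kinase.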

[8] = target: Serine/threonine-protein kinase MARK1 (Homo sapiens) (UniProt Q9P0L2); assay: Binding affinity to wild-type human partial length MARK1 (Q30 to T341 residues) expressed in bacterial expression system assessed as residual binding level at 1 uM by Kinomescan method relative to control
[9] = target: Mitogen-activated protein kinase kinase kinase 10 (Homo sapiens) (UniProt Q02779); assay: Binding affinity to wild-type human partial length MLK2 (V52 to W380 residues) expressed in bacterial expression system assessed as residual binding level at 1 uM by Kinomescan method relative to control
[10] = target: Myosin-IIIa (Homo sapiens) (UniProt Q8NEV4); assay: Binding affinity to wild-type human partial length MYO3A (M1 to K338 residues) expressed in bacterial expression system assessed as residual binding level at 1 uM by Kinomescan method relative to control; in short: as §3
[11] = target: Serine/threonine-protein kinase Nek1 (Homo sapiens) (UniProt Q96PY6); assay: Binding affinity to wild-type human partial length NEK1 (M1 to K278 residues) expressed in bacterial expression system assessed as residual binding level at 1 uM by Kinomescan method relative to control
[12] = target: 3-phosphoinositide-dependent protein kinase 1 (Homo sapiens) (UniProt O15530); assay: Binding affinity to wild-type human full length PDPK1 (M1 to Q556 residues) expressed in bacterial expression system assessed as residual binding level at 1 uM by Kinomescan method relative to control; in short: as §2
[13] = test system: Phosphatidylinositol 4,5-bisphosphate 3-kinase catalytic subunit alpha isoform (Homo sapiens), P42336 [E542K]; assay: Binding affinity to human partial length PIK3CA E542K mutant (R108 to N1068 residues) expressed in mammalian expression system assessed as residual binding level at 1 uM by Kinomescan method relative to control; in short: as §1
[14] = target: Serine/threonine-protein kinase pim-3 (Homo sapiens) (UniProt Q86V86); assay: Binding affinity to wild-type human partial length PIM3 (G16 to A317 residues) expressed in bacterial expression system assessed as residual binding level at 1 uM by Kinomescan method relative to control
[15] = test system: Proto-oncogene tyrosine-protein kinase receptor Ret (Homo sapiens), P07949 [V804M]; assay: Binding affinity to human partial length RET V804M mutant (E713 to D1014 residues) expressed in bacterial expression system assessed as residual binding level at 1 uM by Kinomescan method relative to control; in short: as §1
[16] = target: Proto-oncogene tyrosine-protein kinase Src (Homo sapiens) (UniProt P12931); assay: Binding affinity to wild-type human partial length SRC (L240 to L536 residues) expressed in bacterial expression system assessed as residual binding level at 1 uM by Kinomescan method relative to control
[17] = target: T1, Platelet-derived growth factor receptor alpha (Homo sapiens, UniProt P16234); assay: Inhibition of PDGFRalpha (unknown origin) using poly(4:1 Glu,Tyr) peptide as substrate preincubated for 1 hr followed by addition of ATP and measured after 30 mins by ADP-Glo bioluminescence assay
[18] = target: T1, Platelet-derived growth factor receptor alpha; assay: Inhibition of PDGFRalpha autophosphorylation at Y1018 residue in human EOL-1 cells up to 300 nM after 2 hrs by Western blot analysis; type: cell-based
[19] = target: T1, Platelet-derived growth factor receptor alpha; assay: Inhibition of PDGFRalpha in human EOL-1 cells assessed as decrease in ERK1/2 phosphorylation at T202/Y204 residues up to 300 nM after 2 hrs by Western blot analysis; type: cell-based
NCI-H1703 [20] = assay: Cell cycle arrest in human NCI-H1703 cells assessed as accumulation at G0/G1 phase at 0.3 to 10 uM after 72 hrs in presence of PDGF-AA by propidium iodide/RNase staining-based flow cytometric analysis; type: functional
In short: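 Cells treated with compound or DMSO for the stated periods, fixed overnight in 70% cold ethanol at −20 °C, stained with PI/RNase buffer, then analysed by flow cytometry for cell-cycle distribution. For NCI-H1703 stimulation, PDGF AA was used at 100 ng/mL.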

NCI-H1703 [21] = assay: Induction of apoptosis in human NCI-H1703 cells assessed as cleaved caspase3 expression level at 0.3 to 10 uM after 72 hrs by Western blot analysis; type: functional, cell-based
In short: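 Cells exposed to compound or DMSO for the stated periods, then lysed and immunoblotted for PARP and caspase-3 cleavage, with β-actin as loading control. NCI-H1703 stimulation used PDGF AA at 100 ng/mL.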

T1 sequence (P16234 whole entry): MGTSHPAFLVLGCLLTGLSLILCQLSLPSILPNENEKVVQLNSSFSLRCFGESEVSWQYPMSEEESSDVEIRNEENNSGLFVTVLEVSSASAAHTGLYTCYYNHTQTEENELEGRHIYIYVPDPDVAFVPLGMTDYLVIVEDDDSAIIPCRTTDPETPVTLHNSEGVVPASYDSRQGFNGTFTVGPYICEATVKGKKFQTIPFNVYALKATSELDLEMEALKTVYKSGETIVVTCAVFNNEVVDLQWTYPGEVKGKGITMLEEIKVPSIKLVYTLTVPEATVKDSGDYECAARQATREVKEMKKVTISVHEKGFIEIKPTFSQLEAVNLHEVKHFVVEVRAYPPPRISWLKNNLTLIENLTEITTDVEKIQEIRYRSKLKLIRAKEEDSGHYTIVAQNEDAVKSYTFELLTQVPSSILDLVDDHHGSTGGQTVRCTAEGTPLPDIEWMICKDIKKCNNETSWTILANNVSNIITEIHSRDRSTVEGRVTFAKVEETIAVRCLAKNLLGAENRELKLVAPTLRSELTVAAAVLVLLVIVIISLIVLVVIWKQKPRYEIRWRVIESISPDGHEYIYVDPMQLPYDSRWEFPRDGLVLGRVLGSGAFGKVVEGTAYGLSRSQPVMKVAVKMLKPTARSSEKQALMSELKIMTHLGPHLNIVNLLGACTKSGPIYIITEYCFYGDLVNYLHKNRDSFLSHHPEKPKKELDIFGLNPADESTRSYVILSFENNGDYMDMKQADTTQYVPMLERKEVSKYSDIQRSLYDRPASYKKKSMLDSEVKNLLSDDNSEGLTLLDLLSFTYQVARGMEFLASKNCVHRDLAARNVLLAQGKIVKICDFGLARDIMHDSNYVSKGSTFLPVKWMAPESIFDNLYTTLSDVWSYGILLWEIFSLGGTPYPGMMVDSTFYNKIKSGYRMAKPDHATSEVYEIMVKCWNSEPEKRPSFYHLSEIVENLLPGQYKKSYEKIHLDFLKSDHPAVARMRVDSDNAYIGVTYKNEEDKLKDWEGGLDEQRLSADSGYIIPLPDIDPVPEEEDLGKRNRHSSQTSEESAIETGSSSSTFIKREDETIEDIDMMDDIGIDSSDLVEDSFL
Sequence of Phosphatidylinositol 4,5-bisphosphate 3-kinase catalytic subunit alpha isoform (Homo sapiens), P42336 [E542K] (P42336 whole entry E542K, the tested form may be a part, canonical isoform): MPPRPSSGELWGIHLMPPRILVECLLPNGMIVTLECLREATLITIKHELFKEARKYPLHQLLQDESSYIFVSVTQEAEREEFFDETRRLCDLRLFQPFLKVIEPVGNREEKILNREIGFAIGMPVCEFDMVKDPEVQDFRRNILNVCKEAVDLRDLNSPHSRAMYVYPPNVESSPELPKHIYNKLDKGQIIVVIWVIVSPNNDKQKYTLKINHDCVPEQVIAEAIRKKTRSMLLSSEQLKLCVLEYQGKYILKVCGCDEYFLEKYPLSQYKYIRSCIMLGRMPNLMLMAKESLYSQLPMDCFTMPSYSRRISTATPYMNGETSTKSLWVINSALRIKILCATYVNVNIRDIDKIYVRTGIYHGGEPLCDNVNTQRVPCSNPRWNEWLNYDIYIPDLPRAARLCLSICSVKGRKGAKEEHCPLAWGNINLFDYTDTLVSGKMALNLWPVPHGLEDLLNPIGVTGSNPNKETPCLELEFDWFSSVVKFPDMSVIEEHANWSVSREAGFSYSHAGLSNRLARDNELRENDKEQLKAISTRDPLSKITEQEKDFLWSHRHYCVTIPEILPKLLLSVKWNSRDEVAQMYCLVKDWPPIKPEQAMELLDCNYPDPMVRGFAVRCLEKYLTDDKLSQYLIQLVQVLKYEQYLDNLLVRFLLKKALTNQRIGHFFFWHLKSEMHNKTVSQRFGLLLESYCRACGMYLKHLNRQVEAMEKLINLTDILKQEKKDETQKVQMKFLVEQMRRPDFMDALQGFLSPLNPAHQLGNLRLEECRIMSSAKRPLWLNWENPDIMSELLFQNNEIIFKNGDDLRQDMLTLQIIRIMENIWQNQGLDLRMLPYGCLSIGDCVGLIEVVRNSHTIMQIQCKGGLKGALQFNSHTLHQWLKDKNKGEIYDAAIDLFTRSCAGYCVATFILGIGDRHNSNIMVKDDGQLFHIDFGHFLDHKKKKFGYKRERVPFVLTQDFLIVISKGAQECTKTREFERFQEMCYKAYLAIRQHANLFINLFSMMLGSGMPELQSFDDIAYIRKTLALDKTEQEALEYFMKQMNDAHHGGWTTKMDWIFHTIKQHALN
Sequence of ALK tyrosine kinase receptor (Homo sapiens) (Q9UM73 19-1620 limits assumed): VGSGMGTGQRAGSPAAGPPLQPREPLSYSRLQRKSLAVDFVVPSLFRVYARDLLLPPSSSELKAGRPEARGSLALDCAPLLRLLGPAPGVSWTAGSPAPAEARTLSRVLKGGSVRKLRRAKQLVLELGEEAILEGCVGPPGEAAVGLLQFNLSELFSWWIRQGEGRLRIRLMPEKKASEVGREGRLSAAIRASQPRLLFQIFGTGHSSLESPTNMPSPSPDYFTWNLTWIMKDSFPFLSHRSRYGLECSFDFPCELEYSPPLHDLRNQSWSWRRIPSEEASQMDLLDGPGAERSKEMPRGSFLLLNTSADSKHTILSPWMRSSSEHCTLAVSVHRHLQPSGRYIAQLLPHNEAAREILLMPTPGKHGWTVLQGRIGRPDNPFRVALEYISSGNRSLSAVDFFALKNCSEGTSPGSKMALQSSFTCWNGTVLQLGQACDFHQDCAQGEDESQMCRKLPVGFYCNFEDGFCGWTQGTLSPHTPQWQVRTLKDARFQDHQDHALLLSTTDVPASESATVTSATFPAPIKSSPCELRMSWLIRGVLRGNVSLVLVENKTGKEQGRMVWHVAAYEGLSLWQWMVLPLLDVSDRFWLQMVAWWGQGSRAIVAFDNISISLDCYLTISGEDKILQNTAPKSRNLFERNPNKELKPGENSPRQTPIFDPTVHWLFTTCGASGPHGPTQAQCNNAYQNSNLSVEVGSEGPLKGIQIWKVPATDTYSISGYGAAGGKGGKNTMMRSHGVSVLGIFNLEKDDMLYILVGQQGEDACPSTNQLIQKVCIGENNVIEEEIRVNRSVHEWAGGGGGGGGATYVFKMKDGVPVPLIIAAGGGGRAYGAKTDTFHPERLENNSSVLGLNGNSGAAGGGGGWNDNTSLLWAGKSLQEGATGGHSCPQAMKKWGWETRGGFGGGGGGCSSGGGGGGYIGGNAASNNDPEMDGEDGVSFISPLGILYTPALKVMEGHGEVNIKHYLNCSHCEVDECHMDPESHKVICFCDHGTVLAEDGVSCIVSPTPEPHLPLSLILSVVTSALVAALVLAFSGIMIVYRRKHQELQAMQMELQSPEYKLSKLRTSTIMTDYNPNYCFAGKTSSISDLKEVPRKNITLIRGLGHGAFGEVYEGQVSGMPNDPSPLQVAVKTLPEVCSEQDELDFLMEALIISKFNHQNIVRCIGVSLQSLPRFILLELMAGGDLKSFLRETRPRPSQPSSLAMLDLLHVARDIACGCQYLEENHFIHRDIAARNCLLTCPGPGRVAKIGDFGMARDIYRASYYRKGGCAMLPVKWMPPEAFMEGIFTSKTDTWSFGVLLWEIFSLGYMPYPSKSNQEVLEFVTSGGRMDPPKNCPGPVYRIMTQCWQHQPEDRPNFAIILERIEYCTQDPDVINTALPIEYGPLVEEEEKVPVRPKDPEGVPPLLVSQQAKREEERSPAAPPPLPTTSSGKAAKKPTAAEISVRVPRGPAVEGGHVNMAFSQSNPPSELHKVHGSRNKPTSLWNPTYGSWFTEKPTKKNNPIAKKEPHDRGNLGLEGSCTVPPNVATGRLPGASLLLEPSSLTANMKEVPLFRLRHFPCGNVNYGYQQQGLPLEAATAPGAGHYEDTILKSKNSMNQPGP
Sequence of 3-phosphoinositide-dependent protein kinase 1 (Homo sapiens) (O15530 whole entry, the tested form may be a part, canonical isoform): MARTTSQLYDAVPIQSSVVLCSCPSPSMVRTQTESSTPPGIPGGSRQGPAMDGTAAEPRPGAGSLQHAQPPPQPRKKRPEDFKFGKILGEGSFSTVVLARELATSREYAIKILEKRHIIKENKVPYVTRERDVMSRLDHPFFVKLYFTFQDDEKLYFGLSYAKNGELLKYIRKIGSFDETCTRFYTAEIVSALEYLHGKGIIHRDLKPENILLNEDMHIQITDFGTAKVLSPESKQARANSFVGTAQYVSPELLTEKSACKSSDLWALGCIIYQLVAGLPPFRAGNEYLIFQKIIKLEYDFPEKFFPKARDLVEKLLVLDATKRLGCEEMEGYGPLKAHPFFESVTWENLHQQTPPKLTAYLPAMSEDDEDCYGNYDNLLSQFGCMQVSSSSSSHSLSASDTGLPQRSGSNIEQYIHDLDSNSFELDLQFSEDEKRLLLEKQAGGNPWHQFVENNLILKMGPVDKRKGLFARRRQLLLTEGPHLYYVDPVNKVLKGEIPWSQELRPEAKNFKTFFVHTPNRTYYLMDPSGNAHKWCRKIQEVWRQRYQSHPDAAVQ
Sequence of Cyclin-dependent kinase 5 (Homo sapiens) (Q00535 whole entry, looked up, the tested form may be a part): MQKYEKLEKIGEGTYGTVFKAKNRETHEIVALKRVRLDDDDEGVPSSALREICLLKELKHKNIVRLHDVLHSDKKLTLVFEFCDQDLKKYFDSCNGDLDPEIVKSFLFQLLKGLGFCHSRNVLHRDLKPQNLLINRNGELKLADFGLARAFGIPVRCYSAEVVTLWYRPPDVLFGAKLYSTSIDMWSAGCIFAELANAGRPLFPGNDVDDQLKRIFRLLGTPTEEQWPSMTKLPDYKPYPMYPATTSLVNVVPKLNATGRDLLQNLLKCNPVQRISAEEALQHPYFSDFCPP

With `Cc1ccc(NC(=O)c2ccc(CN(CCN(C)C)C(=O)c3cccnc3)cc2)cc1Nc1nccc(-c2cccnc2)n1` as the molecule, how does the Activity [1] read?
Its Activity is 79%.

What about the Activity [2] of the same molecule?
Its Activity is 100%.

What about the Activity [3] of the same molecule?
The Activity was 87%.

What about the Activity [4] of the same molecule?
Its Activity is 94%.

What about the Activity [5] of the same molecule?
The Activity was 100%.

And the Activity [6]?
Its Activity is 93%.

And the Activity [7]?
Its Activity is 100%.

And the Activity [8]?
Its Activity is 97%.

And the Activity [9]?
The Activity was 96%.

What about the Activity [10] of the same molecule?
The Activity was 92%.

And the Activity [11]?
Its Activity is 100%.

And the Activity [12]?
The Activity was 100%.

What about the Activity [13] of the same molecule?
Its Activity is 83%.

What about the Activity [14] of the same molecule?
The Activity was 100%.

And the Activity [15]?
The Activity was 96%.

And the Activity [16]?
The Activity was 100%.

And the IC50 [17]?
Its IC50 is 132 nM.

And the inhibition [18]?
Its inhibition is “Active”.

And the inhibition [19]?
Its inhibition is “Active”.

And the Activity (NCI-H1703 [20])?
The Activity was “Active”.

And the Activity (NCI-H1703 [21])?
The Activity was “inactive”.
